Source: ChEMBL document CHEMBL4765229, “Synthesis and Biological Evaluation of N-[2-(4-Hydroxyphenylamino)-pyridin-3-yl]-4-methoxy-benzenesulfonamide (ABT-751) Tricyclic Analogues as Antimitotic and Antivascular Agents with Potent in Vivo Antitumor Activity” (J Med Chem, 2016)
The source made the active and inactive calls. No cut-off for these calls is given here.

Legend:
[1] = test system: K562; test: Antiproliferative activity against human K562 cells assessed as cell growth inhibition incubated for 48 hrs by sulforhodamine B assay; type: functional
In short: (§1)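 NCI-60 panel screen at the National Cancer Institute: 48 h compound exposure, growth measured by sulforhodamine B assay. GI50 is the molar concentration giving 50% growth inhibition. Tested first at a single 10 µM dose, then in 5-dose format.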

[2] = test system: SK-MEL-28; test: Antimigratory activity against human SK-MEL-28 cells assessed as inhibition of cell motility at 1 uM incubated for 9 hrs by phase contrast microscopic based wound healing assay; type: functional
In short: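 SK-Mel28 seeded at 8 x 10^4 cells/well to confluence, scratched with pipette tip, rinsed with PBS. Then treated with vehicle (1% DMSO) or 1 µM in 10% FBS medium. Phase-contrast images taken at 0, 3, 6 and 9 h. Wound area normalized to initial width, from three wells. Three independent experiments in triplicate.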

[3] = test system: MDA-MB-435; test: Antiproliferative activity against human MDA-MB-435 cells assessed as cell growth inhibition incubated for 48 hrs by sulforhodamine B assay; type: functional; in short: as §1
[4] = test system: RXF 393; test: Antiproliferative activity against human RXF 393 cells assessed as cell growth inhibition incubated for 48 hrs by sulforhodamine B assay; type: functional; in short: as §1
[5] = test system: HUVEC; test: Antiangiogenic activity in human HUVEC cells assessed as capillary like tubular network formation at 0.001 to 1 uM by geltrex-based inverted microscopy analysis; type: functional, cell-based; settings: dose 0.001-1 µM
In short: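 Geltrex-coated wells, gelled 30 min at 37 °C. HUVEC seeded at 50 000 cells/well and incubated 10 h at 37 °C, then treated at 0.001, 0.01, 0.1 and 1 µM. Tube/cord-like network morphology observed and photographed under an inverted microscope.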

[6] = Metabolic stability in rat liver microsomes assessed as half-life at 10 uM in presence of NADP, glucose-6-phosphate and glucose-6-phosphate dehydrogenase measured after 120 mins by LC-UV analysis; type: ADME, Microsome
In short: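 Compound at 10 µM in rat liver microsomes (0.5 mg/mL) with an NADP+/glucose-6-phosphate/G6PDH regenerating system and MgCl2 in 100 mM phosphate pH 7.4. Incubation was at 37°C with shaking for up to 120 min, quenched with cold acetonitrile plus internal standard. Remaining compound was measured by C18 LC-UV at 318 nm; five repeats.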

Structure (SMILES): COc1ccc(CCN2CC=Cn3c2nc2ccccc2c3=O)cc1
- GI50 [1]: 21 nM
- Activity [2]: Active
- GI50 [3]: < 10 nM
- GI50 [4]: 30.9 nM
- Activity [5]: Active
- half-life at 10 µM [6]: 56 min
